Measurements taken from ChEMBL document CHEMBL1129936, “Water soluble furoxan derivatives as NO prodrugs” (J Med Chem, 1997).

Key:
Rattus norvegicus [1] = species: Rattus norvegicus; test: Relaxation of endothelium […] strips of rat aorta precontracted with noradrenaline; assay type: functional
In short: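 Rat aortic strips in Krebs solution at 37 °C, gassed 95% O2-5% CO2 (pH 7.4), equilibrated 1 h, then contracted with noradrenaline 1 µM (submaximal). Cumulative concentration-response curves for relaxation gave EC50.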

Rattus norvegicus [2] = species: Rattus norvegicus; test: Relaxation of endothelium […] strips of rat aorta precontracted with noradrenaline in presence of 10 uM HbO2; assay type: functional
In short: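 Rat aortic strips in Krebs at 37 °C (95% O2-5% CO2, pH 7.4), precontracted with 1 µM noradrenaline and exposed to oxyhemoglobin 10 µM for at least 10 min before the vasodilator was added. Oxyhemoglobin came from bovine hemoglobin reduced with excess sodium dithionite at 4 °C. Relaxation concentration-response curves gave EC50.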

[3] = Nitric oxide released from prodrug in the absence of cysteine
In short: (§1)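 Compound at 10^-4 M final in pH 7.4 buffered water, no thiol, held at 37 °C for 1 h or 24 h. Nitrite was measured by Griess reagent: 10 min at room temperature, absorbance at 540 nm, sodium nitrite standards 10-80 nmol/mL. Reported as percent NO2- (mol/mol) ± SEM.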

[4] = Nitric oxide released from prodrug in the presence of cysteine
In short: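 Compound at 10^-4 M final was incubated 1 h at 37 °C, pH 7.4, with a 50-fold molar excess of cysteine (1:50). Nitrite was read by the Griess reaction at 540 nm after 10 min at room temperature against nitrite standards (10-80 nmol/mL). Given as percent NO2- (mol/mol) ± SEM.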

[5] = Nitric oxide releasing capability in the absence of cysteine after 24 hr; in short: as §1

Molecule | EC50 (Rattus norvegicus [1]) [nM] | EC50 (Rattus norvegicus [2]) [nM] | EC50 (Rattus norvegicus [1]; Rattus norvegicus, Aorta) [nM] | % NO2- [3] [M/M] | % NO2- [4] [M/M] | EC50 (Rattus norvegicus [2]; Rattus norvegicus, Aorta) [nM] | % NO2- [5] [M/M]
O=[N+]([O-])OCC(CO[N+](=O)[O-])O[N+](=O)[O-] [NITROGLYCERIN] | – | – | 22.4 | 0 | 45 | – | –
CN(C)CCSc1no[n+]([O-])c1S(=O)(=O)c1ccccc1 | – | – | 52 | 0 | 27.9 | 350 | –
CN(C)CCCOc1no[n+]([O-])c1-c1ccccc1 | – | – | 14300 | 0 | 3.9 | 124000 | –
CN(C)CCOc1c(-c2ccccc2)no[n+]1[O-] | – | – | 1230 | 6.3 | 62.9 | 2220 | 97
CN(C)CCOc1no[n+]([O-])c1S(=O)(=O)c1ccccc1 | – | – | 4.1 | 0 | 58.9 | 48 | –
CN(C)CCSc1c(S(=O)(=O)c2ccccc2)no[n+]1[O-] | – | – | 55.7 | 95.3 | 58.5 | 330 | 100
CN(C)CCS(=O)(=O)c1no[n+]([O-])c1-c1ccccc1 | – | – | 101 | 0 | 8.8 | 430 | –
NCCSc1no[n+]([O-])c1-c1ccccc1 | – | – | 15200 | 0 | 2.8 | 78000 | –
CN(C)CCSc1c(-c2ccccc2)no[n+]1[O-] | – | – | 1550 | 0 | 35 | 11500 | –

The remaining lines, values ahead:

EC50 (Rattus norvegicus [1]) [nM] | EC50 (Rattus norvegicus [2]) [nM] | EC50 (Rattus norvegicus [1]; Rattus norvegicus, Aorta) [nM] | % NO2- [3] [M/M] | % NO2- [4] [M/M] | EC50 (Rattus norvegicus [2]; Rattus norvegicus, Aorta) [nM] | % NO2- [5] [M/M] | Molecule
21.5 | 48.1 | – | – | – | – | – | SODIUM NITROPRUSSIDE [listing 1 of 2 here]
– | – | 48100 | 0 | 2.9 | 124000 | – | CN(C)CCSc1no[n+]([O-])c1-c1ccccc1
– | – | – | 1.5 | 58 | – | – | SODIUM NITROPRUSSIDE [listing 2 of 2 here]
– | – | 13 | 0 | 19.7 | 46 | – | NCCOc1no[n+]([O-])c1S(=O)(=O)c1ccccc1
– | – | 82.6 | 0 | 36.3 | 1010 | 33 | CN(C)CCS(=O)(=O)c1c(-c2ccccc2)no[n+]1[O-]
– | – | 1030 | 0 | 91.1 | 3630 | – | CN(C)CCCOc1c(-c2ccccc2)no[n+]1[O-]
– | – | 3480 | 4.5 | 37.9 | 15000 | 56 | NCCSc1c(-c2ccccc2)no[n+]1[O-]
– | – | 7350 | 0 | 3.9 | 68000 | – | CN(C)CCOc1no[n+]([O-])c1-c1ccccc1
– | – | 30 | 0 | 20.2 | 130 | – | CN(C)CCCOc1no[n+]([O-])c1S(=O)(=O)c1ccccc1
